“And” between values parts separate entries of the source, which are not always exact repeats. Equal values may be shown once.
Experiments:
Rattus norvegicus [1] = test: Biodistribution in Rat lung after 30 minutes of iv administration; format: ADME, organism-based; conditions: in vivo, 0.5 h
Summary of the method: (§1)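 125I-labeled compound solubilized in normal saline with Tween-20 and given iv to rats, about 5-30 μCi (9-83 μg) per animal. Three to five rats per time point. Rats killed by exsanguination under ether anesthesia at 5 min, 30 min or 24 h. Organs minced, blotted free of blood and counted for radioiodine. Lines with "per g" are % administered dose per gram ± SEM.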

Rattus norvegicus [2] = test: Biodistribution in Rat liver after 5 minutes of iv administration; format: ADME, organism-based; conditions: in vivo; summary of the method: as §1
Rattus norvegicus [3] = test: Biodistribution in Rat lung after 24 hours of iv administration; format: ADME, organism-based; conditions: in vivo; summary of the method: as §1
Rattus norvegicus [4] = test: Biodistribution in Rat lung after 5 minutes of iv administration; format: ADME, organism-based; conditions: in vivo; summary of the method: as §1
Rattus norvegicus [5] = test: Biodistribution in Rat blood after 24 hours of iv administration; format: ADME, organism-based; conditions: in vivo; summary of the method: as §1
Rattus norvegicus [6] = test: Biodistribution in Rat blood after 30 minutes of iv administration; format: ADME, organism-based; conditions: in vivo, 0.5 h; summary of the method: as §1
Rattus norvegicus [7] = test: Biodistribution in Rat blood after 5 minutes of iv administration; format: ADME, organism-based; conditions: in vivo; summary of the method: as §1
Rattus norvegicus [8] = test: Biodistribution in Rat heart after 24 hours of iv administration; format: ADME, organism-based; conditions: in vivo; summary of the method: as §1
Rattus norvegicus [9] = test: Biodistribution in Rat heart after 30 minutes of iv administration; format: ADME, organism-based; conditions: in vivo, 0.5 h; summary of the method: as §1
Rattus norvegicus [10] = test: Biodistribution in Rat heart after 5 minutes of iv administration; format: ADME, organism-based; conditions: in vivo; summary of the method: as §1
Rattus norvegicus [11] = test: Biodistribution in Rat liver after 24 hours of iv administration; format: ADME, organism-based; conditions: in vivo; summary of the method: as §1
Rattus norvegicus [12] = test: (§2) Biodistribution in Rat liver after 30 minutes of iv administration; format: ADME, organism-based; conditions: in vivo, 0.5 h; summary of the method: as §1
Rattus norvegicus [13] = test: as §2; format: ADME, organism-based; conditions: in vivo, 0.5 h; summary of the method: as §1; remark: listed apart in the source
Rattus norvegicus [14] = test: Compound was evaluated for the lipid soluble radioactivity extracted from rat liver at 0.5 hr after intravenous administration.; format: functional
Summary of the method: (§3)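 Liver and plasma taken 0.5 or 24 h after iv dosing of 125I-labeled compound in rats (n = 3-5). Extracted by a modified Folch procedure; value is % lipid (CHCl3/MeOH)-extractable radioactivity ± SEM. Extracts run on TLC in hexane/ethyl acetate 5:2 against unlabeled standard, then 1-cm strips counted to give % parent compound.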

Rattus norvegicus [15] = test: Compound was evaluated for the lipid soluble radioactivity extracted from rat plasma at 0.5 hr after intravenous administration.; format: functional; summary of the method: as §3
Rattus norvegicus [16] = test: Liver radioactivity after iv administration of compound (30 min) in rats; format: functional, organism-based
Summary of the method: (§4)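 Rats (3-5 per time point) dosed iv with about 5-30 μCi (9-83 μg) of 125I-labeled compound in saline containing Tween-20. Killed by exsanguination under ether at 5 min, 30 min or 24 h. Liver removed, minced, blotted and counted. Values are % administered dose per organ, based on each animal's actual liver weight, ± SEM.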

Rattus norvegicus [17] = test: Liver radioactivity after iv administration of compound (5 min) in rats; format: functional, organism-based; summary of the method: as §4
Rattus norvegicus [18] = test: Compound (125I labeled) was evaluated for the total radioactivity in albumin 5 min after intravenous administration.; format: functional; parameters: concentration or dose not given beside the values
Summary of the method: (§5)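 Rat plasma taken 5 or 30 min after iv dosing of 125I-labeled compound (saline/Tween-20) and run on polyacrylamide gel electrophoresis. Gels sectioned and each section gamma-counted. Radioactivity in each band (stacking gel, lipoproteins, albumin, below-albumin) is given as % of total radioactivity applied to the gel.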

Rattus norvegicus [19] = test: Evaluated for the total radioactivity in below albumin at 30 min after intravenous administration.; format: functional; summary of the method: as §5
Rattus norvegicus [20] = test: Compound (125I labeled) was evaluated for the total radioactivity in high-density lipoprotein 5 min after intravenous administration.; format: functional; summary of the method: as §5
Rattus norvegicus [21] = test: Compound (125I labeled) was evaluated for the total radioactivity in high-density lipoprotein, at 30 min after intravenous administration.; format: functional; summary of the method: as §5
Rattus norvegicus [22] = test: Compound (125I labeled) was evaluated for the total radioactivity in low-density lipoprotein 5 min after intravenous administration.; format: functional; parameters: concentration or dose not given beside the values; summary of the method: as §5
Rattus norvegicus [23] = test: Compound (125I labeled) was evaluated for the total radioactivity in low-density lipoprotein, at 30 min after intravenous administration.; format: functional; summary of the method: as §5
Rattus norvegicus [24] = test: Compound (125I labeled) was evaluated for the total radioactivity in stacking gel 5 min after intravenous administration.; format: functional; summary of the method: as §5
Rattus norvegicus [25] = test: Compound (125I labeled) was evaluated for the total radioactivity in stacking gel at 30 min after intravenous administration.; format: functional; summary of the method: as §5
Rattus norvegicus [26] = test: Compound (125I labeled) was evaluated for the total radioactivity in albumin at 30 min after intravenous administration.; format: functional; parameters: concentration or dose not given beside the values; summary of the method: as §5
Rattus norvegicus [27] = test: Compound was evaluated for the lipid soluble radioactivity extracted from rat plasma at 24 hr after intravenous administration.; format: functional; summary of the method: as §3
Rattus norvegicus [28] = test: Compound was evaluated for the lipid soluble radioactivity extracted from rat liver at 24 hr after intravenous administration.; format: functional; summary of the method: as §3
Rattus norvegicus [29] = test: Liver radioactivity after iv administration of compound (24 h) in rats; format: functional, organism-based; summary of the method: as §4

| SMILES | Biodistribution (Rattus norvegicus [1]) [%] | Biodistribution (Rattus norvegicus [2]) | Biodistribution (Rattus norvegicus [3]) [%] | Biodistribution (Rattus norvegicus [4]) [%] | Biodistribution (Rattus norvegicus [5]) [%] | Biodistribution (Rattus norvegicus [6]) [%] | Biodistribution (Rattus norvegicus [7]) [%] | Biodistribution (Rattus norvegicus [8]) [%] | Biodistribution (Rattus norvegicus [9]) [%] | Biodistribution (Rattus norvegicus [10]) [%] | Biodistribution (Rattus norvegicus [11]) | Biodistribution (Rattus norvegicus [12]) [%] | Biodistribution (Rattus norvegicus [13]) [%] | Extracted (Rattus norvegicus [14]) [%] | Parent compound (Rattus norvegicus [14]) [%] | Parent compound (Rattus norvegicus [15]) [%] | Radioactivity (Rattus norvegicus [16]) | Radioactivity (Rattus norvegicus [17]) | Total radioactivity (Rattus norvegicus [18]) [%] | Total radioactivity (Rattus norvegicus [20]) [%] | other results |
| --- | --- | --- | --- | --- | --- | --- | --- | --- | --- | --- | --- | --- | --- | --- | --- | --- | --- | --- | --- | --- | --- |
| Nc1c(I)cc(I)c(CCCCCCCCCCCC(=O)OCC(COC(=O)CCCCCCCCCCCc2c(I)cc(I)c(N)c2I)OC(=O)CCCCCCCCCCCc2c(I)cc(I)c(N)c2I)c1I | 0.67 | 0.6% and 6.94% | 0.09 | 1.13 | 0.07 | 0.91 | 1.46 | 0.05 | 0.65 | 2.67 | 0.1% and 0.71% | 5.24 | 5.24 | 76.5 | 68.8 | 24.1 | 45.7 | 53.8 | 30.2 | 27.2 | Total radioactivity (Rattus norvegicus [19]): 5.5% and 12.6%; Total radioactivity (Rattus norvegicus [21]): 33.6%; Total radioactivity (Rattus norvegicus [22]): 12.7%; Total radioactivity (Rattus norvegicus [23]): 6.2%; Total radioactivity (Rattus norvegicus [24]): 24.4%; Total radioactivity (Rattus norvegicus [25]): 5.8%; Total radioactivity (Rattus norvegicus [26]): 40.6% |
| CCCCCCCCCCCCCCCC(=O)OC(COC(=O)CCCCCCCCCCCCCCCCc1c(I)cc(I)c(N)c1I)COC(=O)CCCCCCCCCCCCCCCCc1c(I)cc(I)c(N)c1I | 1.03 | 0.67% and 4.76% | 0.08 | 1.45 | 0.07 | 1.97 | 4.78 | 0.03 | 0.87 | 0.87 | 0.13% and 0.37% | 4.2 | 4.2 | 42.3 | 25.3 | 28.8 | 32.7 | 33.8 | 26.2 | 34.4 | Extracted (Rattus norvegicus [27]): 44.1%; Parent compound (Rattus norvegicus [27]): 18%; Extracted (Rattus norvegicus [28]): 63.5%; Parent compound (Rattus norvegicus [28]): 17.3%; Extracted (Rattus norvegicus [15]): 70.9%; Radioactivity (Rattus norvegicus [29]): 2.59; Total radioactivity (Rattus norvegicus [21]): 24.8%; Total radioactivity (Rattus norvegicus [22]): 32.9%; Total radioactivity (Rattus norvegicus [23]): 14.2%; Total radioactivity (Rattus norvegicus [24]): 2.5%; Total radioactivity (Rattus norvegicus [25]): 9.7%; Total radioactivity (Rattus norvegicus [26]): 37.1% |
| CCCCCCCCCCCCCCCC(=O)OC(COC(=O)CCCCCCCCCCCc1c(I)cc(I)c(N)c1I)COC(=O)CCCCCCCCCCCc1c(I)cc(I)c(N)c1I | 0.73 | 0.64% and 5.84% | 0.12 | 1.38 | 0.1 | 1.49 | 2.74 | 0.12 | 1.06 | 1.43 | 0.14% and 1.06% | 4.24 | 4.24 | 64.2 | 28.1 | 11.3 | 30.7 | 43.4 | 14.8 | 12 | Extracted (Rattus norvegicus [27]): 52%; Parent compound (Rattus norvegicus [27]): 25.3%; Extracted (Rattus norvegicus [28]): 81.7%; Parent compound (Rattus norvegicus [28]): 44.9%; Extracted (Rattus norvegicus [15]): 64.6%; Radioactivity (Rattus norvegicus [29]): 7.73; Total radioactivity (Rattus norvegicus [19]): 3.4% and 3.1%; Total radioactivity (Rattus norvegicus [21]): 25.7%; Total radioactivity (Rattus norvegicus [22]): 8.2%; Total radioactivity (Rattus norvegicus [23]): 12.1%; Total radioactivity (Rattus norvegicus [24]): 61.6%; Total radioactivity (Rattus norvegicus [25]): 8.6%; Total radioactivity (Rattus norvegicus [26]): 50.7% |
